# Data as given in PMC3677025 (Pharmacological research : the official journal of the …, 2012).
# “And” between values parts separate entries of the source, which are not always exact repeats. Equal values may be shown once.
# How the values were obtained:
# EphA4 = EphA4 (Mus musculus, UniProt Q03137); experiment: EphA4 AP binding to immobilized KYL peptide
# How it was run: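 Biotinylated KYL peptide (biotin on the lysine of a C-terminal GSGSK linker) was captured on streptavidin-coated wells, with coating in borate buffer pH 8.7. Test compound (10 μM in 1% DMSO for screening; varied concentrations for confirmation) was added with ~0.35 nM mouse EphA4 ectodomain–AP from NIH3T3 supernatant in TBST. Bound AP was read at 405 nm with 1 mg/ml p-nitrophenylphosphate in SEAP buffer pH 9.8, minus AP-only background. Percent inhibition was taken relative to no-compound wells.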
# EphB2 = experiment: ELISA, ephrin-B2 AP binding to immobilized EphB2 Fc; conditions: concentrations up to 200 μM
# How it was run: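 Eph receptor Fc fusions were immobilized at 1 μg/ml in TBST on protein A-coated wells. Diluted ephrin AP fusion supernatant from transiently transfected HEK293 cells was added for 2 h with or without test compound; for IC50 it was at approximately 0.01 nM. Bound AP was read with p-nitrophenylphosphate, minus Fc-only background. IC50 came from a variable-slope log(inhibitor)–response fit, bottom constrained to 0.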
# EphA2 [1] = biological target: T1, EphA2 (Homo sapiens, UniProt P29317); experiment: Ephrin-A1 Fc-induced EphA2 tyrosine phosphorylation in PC3 cells; format: cell-based; conditions: read-out: IC50, EphA2 tyrosine phosphorylation, 0.25 μg/mL ephrin-A1 Fc, ELISA
# T1 sequence (P29317 24-976): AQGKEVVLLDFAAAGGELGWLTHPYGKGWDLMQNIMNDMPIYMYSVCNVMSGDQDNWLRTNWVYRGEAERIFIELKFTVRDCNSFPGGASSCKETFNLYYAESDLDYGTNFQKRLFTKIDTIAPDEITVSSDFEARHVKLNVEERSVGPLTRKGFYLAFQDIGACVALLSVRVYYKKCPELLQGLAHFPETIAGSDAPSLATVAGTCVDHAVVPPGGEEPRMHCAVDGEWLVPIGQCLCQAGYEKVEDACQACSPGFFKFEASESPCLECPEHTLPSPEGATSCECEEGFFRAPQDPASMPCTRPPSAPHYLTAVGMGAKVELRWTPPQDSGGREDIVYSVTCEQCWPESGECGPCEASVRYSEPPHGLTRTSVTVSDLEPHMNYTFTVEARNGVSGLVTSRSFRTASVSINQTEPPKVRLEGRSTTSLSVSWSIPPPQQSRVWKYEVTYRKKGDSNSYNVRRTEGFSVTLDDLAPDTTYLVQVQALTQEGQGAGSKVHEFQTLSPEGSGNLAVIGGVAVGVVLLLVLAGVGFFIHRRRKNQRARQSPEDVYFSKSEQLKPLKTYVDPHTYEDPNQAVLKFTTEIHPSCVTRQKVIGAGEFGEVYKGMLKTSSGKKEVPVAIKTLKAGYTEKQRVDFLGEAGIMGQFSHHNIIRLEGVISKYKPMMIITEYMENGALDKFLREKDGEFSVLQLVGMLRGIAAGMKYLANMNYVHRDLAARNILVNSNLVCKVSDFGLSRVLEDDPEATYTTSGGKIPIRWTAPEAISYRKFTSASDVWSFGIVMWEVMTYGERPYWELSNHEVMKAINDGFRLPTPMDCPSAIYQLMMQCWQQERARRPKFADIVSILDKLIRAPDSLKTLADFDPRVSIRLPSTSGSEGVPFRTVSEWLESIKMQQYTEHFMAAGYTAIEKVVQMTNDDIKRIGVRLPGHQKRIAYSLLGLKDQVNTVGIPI
# How it was run: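 PC3 cells were serum-starved 1 h, given test compound (final DMSO ≤0.4%) for 15 min, then ephrin-A1 Fc for 20 min with compound still present. Lysis was in modified RIPA with NaF and pervanadate. Lysates were split for phospho and total EphA2 ELISA: anti-EphA2 extracellular capture, anti-phosphotyrosine or anti-cytoplasmic EphA2 detection, ABTS read at A405. IC50 was fitted to values normalized to ephrin-only cells.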
# EphA2 [2] = biological target: T1, EphA2; experiment: Ephrin-A1 Fc-induced EphA2 phosphorylation in HUVECs; format: cell-based; conditions: at 50 μM
# How it was run: (§1)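 HUVECs were serum-starved 1–2 h and preincubated 15 min with 50 μM test compound (DMSO ≤0.4% final). They were then stimulated 20 min with 0.25 μg/mL ephrin-A1 Fc plus 1.5 μg/mL ephrin-B2 Fc (preclustered with 3-fold anti-Fc), or Fc, with compound present. Lysates were made in modified RIPA with NaF and pervanadate. EphA2 (1 μg antibody) and EphB4 (20 μg antibody) immunoprecipitates were immunoblotted for phosphotyrosine; lysates were probed for receptors and β-actin.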
# EphB4 = biological target: T2, EphB4 (Homo sapiens, UniProt P54760); experiment: Ephrin-B2 Fc-induced EphB4 phosphorylation in HUVECs; format: cell-based; conditions: at 50 μM
# T2 sequence (P54760 16-987): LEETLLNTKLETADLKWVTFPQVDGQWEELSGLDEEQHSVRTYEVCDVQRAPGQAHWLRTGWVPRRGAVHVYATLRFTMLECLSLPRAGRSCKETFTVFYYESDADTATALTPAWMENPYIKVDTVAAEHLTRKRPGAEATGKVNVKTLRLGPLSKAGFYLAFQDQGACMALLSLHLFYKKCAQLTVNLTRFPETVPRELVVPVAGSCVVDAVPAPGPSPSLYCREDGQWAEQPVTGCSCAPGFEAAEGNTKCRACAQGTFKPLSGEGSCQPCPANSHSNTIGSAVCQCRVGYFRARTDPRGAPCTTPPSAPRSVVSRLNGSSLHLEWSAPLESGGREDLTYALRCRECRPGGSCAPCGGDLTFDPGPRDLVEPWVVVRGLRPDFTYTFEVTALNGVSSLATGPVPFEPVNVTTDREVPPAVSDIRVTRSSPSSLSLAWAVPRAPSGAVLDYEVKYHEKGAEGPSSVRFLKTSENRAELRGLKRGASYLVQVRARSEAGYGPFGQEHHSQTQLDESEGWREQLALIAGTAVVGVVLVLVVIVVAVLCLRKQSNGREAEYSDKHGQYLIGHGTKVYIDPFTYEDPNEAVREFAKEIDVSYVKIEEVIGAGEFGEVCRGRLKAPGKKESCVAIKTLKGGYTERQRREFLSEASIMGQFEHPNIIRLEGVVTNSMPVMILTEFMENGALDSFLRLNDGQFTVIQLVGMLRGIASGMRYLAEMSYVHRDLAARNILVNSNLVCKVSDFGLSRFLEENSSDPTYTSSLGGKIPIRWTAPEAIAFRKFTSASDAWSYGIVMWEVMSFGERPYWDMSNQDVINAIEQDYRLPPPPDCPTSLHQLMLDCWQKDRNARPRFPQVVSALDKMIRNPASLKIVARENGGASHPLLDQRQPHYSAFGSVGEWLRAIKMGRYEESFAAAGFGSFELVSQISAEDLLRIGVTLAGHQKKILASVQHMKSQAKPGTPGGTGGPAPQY
# How it was run: as §1
# Sequence of EphA4 (Q03137 20-547 limits assumed): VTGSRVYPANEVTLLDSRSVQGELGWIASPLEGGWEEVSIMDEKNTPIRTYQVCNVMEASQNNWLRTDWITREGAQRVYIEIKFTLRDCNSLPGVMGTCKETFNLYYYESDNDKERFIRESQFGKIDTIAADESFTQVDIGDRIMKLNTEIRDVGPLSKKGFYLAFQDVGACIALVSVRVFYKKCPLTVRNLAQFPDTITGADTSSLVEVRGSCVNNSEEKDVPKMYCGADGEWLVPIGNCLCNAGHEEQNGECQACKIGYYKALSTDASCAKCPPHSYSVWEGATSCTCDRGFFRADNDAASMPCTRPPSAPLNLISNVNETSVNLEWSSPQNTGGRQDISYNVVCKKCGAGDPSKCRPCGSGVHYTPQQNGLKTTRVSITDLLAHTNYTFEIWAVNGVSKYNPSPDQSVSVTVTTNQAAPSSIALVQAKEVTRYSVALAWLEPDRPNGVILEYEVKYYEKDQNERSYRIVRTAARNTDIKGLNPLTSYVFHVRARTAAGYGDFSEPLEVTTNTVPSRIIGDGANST
smiles,measurement,setting,value
"O=C(Oc1cc(O)cc2c1C[C@@H](OC(=O)c1cc(O)c(O)c(O)c1)[C@@H](c1cc(O)c(O)c(O)c1)O2)c1cc(O)c(O)c(O)c1 [epigallocatechin-3,5-digallate]",IC50,EphA4; read-out: IC50 ± SE EphA4 KYL,1.5 ± 0.13 µM
same,(% Inhib.) EphA4 KYL,"EphA4; screen, compounds at 10 μM",58%
same,inhibition of EphB2-ephrin interaction,EphB2,does not target
same,inhibition of EphB2-ephrin interaction,"EphB2; listed as Epigallocatechin-3,5-digallate",no inhibition
same,IC50,EphA2 [1],90 µM and ~90 µM
same,EphA2 phosphorylation in HUVECs,EphA2 [2],strongly inhibits
same,EphB4 phosphorylation in HUVECs,EphB4,strongly inhibits
